# ChEMBL document CHEMBL1147085, “Metabolism and pharmacokinetics of a novel Src kinase inhibitor TG100435 ([7-(2,6-dichloro-phenyl)-5-methyl-benzo[1,2,4]triazin-3-yl]-[4-(2-pyrrolidin-1-yl-ethoxy)-phenyl]-amine) and its active N-oxide metabolite TG100855 …” (Drug Metab Dispos, 2007)
# How the values were obtained:
# [1] = Drug level in BALB/c mouse plasma at 5 mg/kg, iv; assay type: ADME, organism-based; design: dose 5 mg/kg, route intravenous
# Method in brief: (§1)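 Male BALB/c mice (~25 g); fasted overnight for single p.o. dosing, not fasted for i.v. or i.p. dosing. Composite blood sampling, n=3 per time point: 5, 15, 30 min, 1, 3, 6, 24, 48 hr after i.v. dose; 0.5, 1, 3, 5, 8, 24, 30, 48 hr after p.o. or i.p. dose. Heparinized plasma, both parent and N-oxide measured by LC/MS/MS (MRM 494.2/98.1 and 510.2/98.1); non-compartmental analysis, AUC by linear trapezoidal rule.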
# [2] = Volume of distribution in Sprague-Dawley rat at 5 mg/kg, iv; assay type: ADME, organism-based; design: dose 5 mg/kg, route intravenous; settings: in vivo
# Mus musculus [3] = test: AUC (0 to infinity) in BALB/c mouse assessed as AUC of ([7-(2,6-Dichloro-phenyl)-5-methyl-benzo[1,2,4]triazin-3-yl]-[4-(2-pyrrolidin-1-yl-ethoxy)-phenyl]-amine) at 5 mg/kg, iv; assay type: ADME, organism-based, Plasma; design: time infinity, dose 5 mg/kg, route intravenous; settings: in vivo; method in brief: as §1
# Rattus norvegicus [4] = test: AUC (0 to infinity) in Sprague-Dawley rat assessed as AUC of ([7-(2,6-Dichloro-phenyl)-5-methyl-benzo[1,2,4]triazin-3-yl]-[4-(2-pyrrolidin-1-yl-ethoxy)-phenyl]-amine) at 25 mg/kg, po; settings: in vivo
# [5] = AUC (0 to infinity) in BALB/c mouse at 25 mg/kg, po; assay type: ADME, organism-based; design: time infinity, dose 25 mg/kg, route oral; settings: plasma; method in brief: as §1
# Mus musculus [6] = test: AUC (0 to infinity) in BALB/c mouse assessed as AUC of ([7-(2,6-Dichloro-phenyl)-5-methyl-benzo[1,2,4]triazin-3-yl]-[4-(2-pyrrolidin-1-yl-ethoxy)-phenyl]-amine) at 5 mg/kg, ip; assay type: ADME, organism-based, Plasma; design: time infinity, dose 5 mg/kg, route intraperitoneal; settings: in vivo; method in brief: as §1
# [7] = molecular target: Tyrosine-protein kinase Lyn (Homo sapiens, UniProt P07948); test: Inhibition of Lyn by luminescence based kinase assay
# Rattus norvegicus [8] = test: AUC (0 to infinity) in Sprague-Dawley rat assessed as AUC of ([7-(2,6-Dichloro-phenyl)-5-methyl-benzo[1,2,4]triazin-3-yl]-[4-(2-pyrrolidin-1-yl-ethoxy)-phenyl]-amine) at 5 mg/kg, iv; assay type: ADME, organism-based, Plasma; design: time infinity, dose 5 mg/kg, route intravenous; settings: in vivo
# [9] = Tmax in BALB/c mouse at 25 mg/kg, po; assay type: ADME, organism-based; design: dose 25 mg/kg, route oral; settings: in vivo
# [10] = Clearance in BALB/c mouse at 5 mg/kg, iv; assay type: ADME, organism-based; design: dose 5 mg/kg, route intravenous; settings: in vivo; method in brief: as §1
# [11] = Clearance in Sprague-Dawley rat at 5 mg/kg, ip; assay type: ADME, organism-based; design: dose 5 mg/kg, route intraperitoneal; settings: in vivo
# [12] = Clearance in Sprague-Dawley rat at 5 mg/kg, iv; assay type: ADME, organism-based; design: dose 5 mg/kg, route intravenous; settings: in vivo
# Ephrin type-B receptor 4 = molecular target: T1, Ephrin type-B receptor 4 (Homo sapiens, UniProt P54760); test: Inhibition of EphB4 by luminescence based kinase assay
# T1 sequence (P54760 whole entry): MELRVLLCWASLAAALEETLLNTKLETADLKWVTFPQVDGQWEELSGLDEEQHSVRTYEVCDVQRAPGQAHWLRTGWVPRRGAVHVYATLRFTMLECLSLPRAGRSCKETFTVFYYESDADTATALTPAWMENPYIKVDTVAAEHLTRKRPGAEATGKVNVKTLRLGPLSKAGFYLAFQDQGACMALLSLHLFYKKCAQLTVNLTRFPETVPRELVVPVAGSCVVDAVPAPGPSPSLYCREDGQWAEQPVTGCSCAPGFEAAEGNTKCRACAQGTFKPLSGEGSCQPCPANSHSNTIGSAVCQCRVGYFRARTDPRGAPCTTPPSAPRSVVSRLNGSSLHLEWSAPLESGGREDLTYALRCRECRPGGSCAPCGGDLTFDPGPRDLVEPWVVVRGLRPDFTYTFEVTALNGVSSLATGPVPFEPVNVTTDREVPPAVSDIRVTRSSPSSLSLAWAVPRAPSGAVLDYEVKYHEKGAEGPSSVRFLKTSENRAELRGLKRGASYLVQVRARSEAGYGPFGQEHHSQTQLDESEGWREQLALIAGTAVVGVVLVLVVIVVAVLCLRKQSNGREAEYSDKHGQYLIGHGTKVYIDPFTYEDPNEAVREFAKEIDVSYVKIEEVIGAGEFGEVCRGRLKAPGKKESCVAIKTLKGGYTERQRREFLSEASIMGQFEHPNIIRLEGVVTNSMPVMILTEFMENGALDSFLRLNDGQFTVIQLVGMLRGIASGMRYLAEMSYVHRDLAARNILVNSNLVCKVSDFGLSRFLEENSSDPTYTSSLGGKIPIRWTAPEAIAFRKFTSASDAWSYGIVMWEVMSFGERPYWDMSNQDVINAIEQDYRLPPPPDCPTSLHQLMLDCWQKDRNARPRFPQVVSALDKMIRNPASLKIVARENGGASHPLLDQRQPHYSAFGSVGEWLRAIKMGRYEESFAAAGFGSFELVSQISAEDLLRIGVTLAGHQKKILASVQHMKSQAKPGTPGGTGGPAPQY
# Mus musculus [13] = test: Maximal plasma concentration of TG100435 in BALB/C mice after 25 mg/kg oral dose of TG100855; assay type: ADME, organism-based; design: dose 25 mg/kg, route oral; settings: in vivo; method in brief: as §1
# Rattus norvegicus [14] = test: Bioavailability in Sprague-Dawley rat assessed as bioavailability of ([7-(2,6-Dichloro-phenyl)-5-methyl-benzo[1,2,4]triazin-3-yl]-[4-(2-pyrrolidin-1-yl-ethoxy)-phenyl]-amine) at 25 mg/kg, po; settings: in vivo
# [15] = Tmax in Sprague-Dawley rat at 25 mg/kg, po; assay type: ADME, organism-based; design: dose 25 mg/kg, route oral; settings: in vivo
# [16] = AUC (0 to infinity) in Sprague-Dawley rat at 25 mg/kg, po; assay type: ADME, organism-based; design: time infinity, dose 25 mg/kg, route oral; settings: plasma
# [17] = Bioavailability in Sprague-Dawley rat at 25 mg/kg, po; assay type: ADME, organism-based; settings: in vivo
# [18] = molecular target: Tyrosine-protein kinase Lck (Homo sapiens, UniProt P06239); test: Inhibition of Lck by luminescence based kinase assay
# [19] = AUC (0 to last) in BALB/c mouse at 25 mg/kg, po; assay type: ADME, organism-based; design: time 0 - last, dose 25 mg/kg, route oral; settings: plasma; method in brief: as §1
# [20] = Half life in BALB/c mouse at 5 mg/kg, iv; assay type: ADME, organism-based; design: dose 5 mg/kg, route intravenous; settings: in vivo; method in brief: as §1
# [21] = Cmax in Sprague-Dawley rat at 25 mg/kg, po; assay type: ADME, organism-based; design: dose 25 mg/kg, route oral; settings: in vivo
# Mus musculus [22] = test: AUC (0 to last) in BALB/c mouse assessed as AUC of ([7-(2,6-Dichloro-phenyl)-5-methyl-benzo[1,2,4]triazin-3-yl]-[4-(2-pyrrolidin-1-yl-ethoxy)-phenyl]-amine) at 25 mg/kg, po; settings: in vivo
# [23] = Clearance in BALB/c mouse at 5 mg/kg, ip; assay type: ADME, organism-based; design: dose 5 mg/kg, route intraperitoneal; settings: in vivo; method in brief: as §1
# Chain of Tyrosine-protein kinase Lyn (P07948 whole entry): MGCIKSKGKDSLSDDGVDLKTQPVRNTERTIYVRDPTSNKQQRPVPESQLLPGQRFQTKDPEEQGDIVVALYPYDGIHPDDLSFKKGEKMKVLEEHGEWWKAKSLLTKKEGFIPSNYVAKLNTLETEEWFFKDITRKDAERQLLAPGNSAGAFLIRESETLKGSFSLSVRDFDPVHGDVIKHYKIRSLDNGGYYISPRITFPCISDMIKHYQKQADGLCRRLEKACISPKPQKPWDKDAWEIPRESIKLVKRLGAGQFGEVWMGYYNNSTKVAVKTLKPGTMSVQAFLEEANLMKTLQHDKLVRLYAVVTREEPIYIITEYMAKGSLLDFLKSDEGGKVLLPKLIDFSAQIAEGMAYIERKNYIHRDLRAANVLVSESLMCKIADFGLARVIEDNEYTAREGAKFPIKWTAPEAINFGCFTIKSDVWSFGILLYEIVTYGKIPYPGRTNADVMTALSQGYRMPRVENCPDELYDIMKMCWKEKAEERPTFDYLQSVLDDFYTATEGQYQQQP
# Chain of Tyrosine-protein kinase Lck (P06239 whole entry): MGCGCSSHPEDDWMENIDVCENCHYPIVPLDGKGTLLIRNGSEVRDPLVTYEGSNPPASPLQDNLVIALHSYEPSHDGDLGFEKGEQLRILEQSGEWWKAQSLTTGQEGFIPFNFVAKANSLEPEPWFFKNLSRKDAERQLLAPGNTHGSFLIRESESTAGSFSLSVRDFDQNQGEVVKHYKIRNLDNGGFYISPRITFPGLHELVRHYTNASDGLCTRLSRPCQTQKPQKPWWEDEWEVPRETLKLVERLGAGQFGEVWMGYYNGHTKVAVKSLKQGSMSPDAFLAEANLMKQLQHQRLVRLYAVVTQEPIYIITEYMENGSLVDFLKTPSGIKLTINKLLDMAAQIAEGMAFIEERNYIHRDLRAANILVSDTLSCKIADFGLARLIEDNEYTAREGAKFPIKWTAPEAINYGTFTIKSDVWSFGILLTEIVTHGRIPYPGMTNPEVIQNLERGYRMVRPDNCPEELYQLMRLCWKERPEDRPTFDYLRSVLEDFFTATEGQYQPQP
smiles,measurement,setting,value
Cc1cc(-c2c(Cl)cccc2Cl)cc2nnc(Nc3ccc(OCC[N+]4([O-])CCCC4)cc3)nc12,C0,[1],9030 ng/mL
same,Vd,[2],1.9 L/kg
same,AUC,Mus musculus [3],1390 ng·h/mL
same,AUC,Rattus norvegicus [4],906 ng·h/mL
same,AUC(0-inf),[5],939 ng·h/mL
same,AUC,Mus musculus [6],1400 ng·h/mL
same,Ki,[7],4.19 nM
same,AUC,Rattus norvegicus [8],539 ng·h/mL
same,Tmax,[9],1 h
same,clearance,[10],15.6 mL/min/kg
same,CL/F,[11],17 mL/min/kg
same,clearance,[12],13.8 mL/min/kg
same,Ki,Ephrin type-B receptor 4,7.27 nM
same,Cmax,Mus musculus [13],113 ng/mL
same,F,Rattus norvegicus [14],3.1%
same,Tmax,[15],3.5 h
same,AUC(0-inf),[16],470 ng·h/mL
same,bioavailability,[17],1.6%
same,Ki,[18],11.7 nM
same,AUC(0-t),[19],912 ng·h/mL
same,half-life,[20],0.9 h
same,Cmax,[21],160 ng/mL
same,AUC,Mus musculus [22],1740 ng·h/mL
same,CL/F,[23],11.6 mL/min/kg
